Screening results (PubChem BioAssay)
This is a sample that favours compounds with a hit; in the whole collection about 2.9% have one here.
IMP-1 inh = inhibitors of Pseudomonas aeruginosa IMP-1 metallo-beta-lactamase | 0.45% of 290,000 active | AID 1556 | purified IMP-1, nitrocefin hydrolysis, epi-absorbance fluorescence | inhibition, % at 5.6 µM;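 active means inhibition above the mean plus 3 SD of all compounds in the same screening run, cut at about 4.5% in these data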;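 further: 0% = IMP-1 with DMSO and 100% = DMSO wells lacking enzyme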
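System: Purified IMP-1 | Read-out basis: Percent enzyme inhibition | Controls: IMP-1 with DMSO as 0%, enzyme-free DMSO as 100% | Replicates: One well per compound | Doses: 5.6 µM nominal single concentration | Detection: Epi-absorbance fluorescence, 480 nm excitation, 530 nm emission | Incubation: 25 °C, 15 min preincubation, 25 min reaction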
NALP1 yeast inh = blocks the NALP1 inflammasome reconstituted in yeast; inhibition, % at 10 µM; AID 2071; 0.61% of 280,000 active; S. cerevisiae NALP1/ASC/caspase-1 growth, X-gal OD620, 72 h; in the data active means inhibition mostly above about 24%, no sharp cut-off; inactive means mostly below about 32%
VIM-2 inh = inhibitors of Pseudomonas aeruginosa VIM-2 metallo-beta-lactamase | 0.89% of 290,000 active | purified VIM-2, nitrocefin hydrolysis, epi-absorbance fluorescence | inhibition, % at 5.6 µM;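 active means inhibition above the mean of all tested compounds plus 3 SD, cutoff set per screening run, cut at about 7.5% in these data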;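 further: red hydrolysis product quenches plate fluorescence so inhibitors raise well fluorescence; 0% = enzyme with DMSO and 100% = DMSO without enzyme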
SUMO Mot1 rescue = inhibitors of SUMOylation pathway: yeast Mot1-301 growth rescue | S. cerevisiae Mot1-301 growth rescue, ATP luminescence, 38.5C; percent above DMSO median, 100 means doubled | growth rescue, % at 18.8 µM | 1% of 320,000 active | AID 2716;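 active means every valid replicate shows activation above 250% relative to neutral control wells; inactive means the rest, any valid replicate at or below 250%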;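 further: OY570 slx delta 5 strain wells were the positive control but not used for scaling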
NLRP3 yeast inh = NALP3 inhibition in yeast | Yeast reconstituted NLRP3/ASC/caspase-1, beta-gal luminescence, 24 h | inhibition, % at 10 µM | 0.39% of 330,000 active | AID 2825;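 active means inhibition of 50% or more; inactive means inhibition below 50%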;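 further: plate controls were induced DMSO wells for no effect and uninduced yeast grown without galactose for full effect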
PolyA inh = blocks polyadenylation in yeast reporter cells | 0.02% of 300,000 active | AID 1875 | S. cerevisiae SKY197-pL101 polyadenylation reporter, beta-gal luminescence; efflux-impaired pdr1/pdr3 knockout yeast; score 100 = 6 SD above DMSO | activity score, % at 12 µM;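 active means lowest replicate activity score at least 50, where 100 means six control SD above control mean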;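 further: yeast exposed to compound for 9 h at 30 °C; higher score means more reporter readthrough which indicates perturbed polyadenylation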
Yeast Mot1 SUMO = yeast SUMO pathway inhibition in dose response | shares compounds with SUMO Mot1 rescue | S. cerevisiae Mot1-301 galactose growth, ATP luminescence, 24 h; -100 = growth of slx-deleted rescue strain | growth activity, percent, % at 42 µM | 2,300 tested, under 10 active;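 active means Signal drops as the depositor expects, and the fitted half-maximal dose is no more than ten times the top valid tested dose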;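 further: more negative values mean stronger growth rescue toward the control strain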
The depositor's hits bear a star; [ ] = dose if it differs, or a comment.

`S=c1[nH]nc(CN2CCCC2)n1Cc1ccccc1` gave IMP-1 inh -2.7, NALP1 yeast inh -24.8, VIM-2 inh 1.2, SUMO Mot1 rescue 0.5, NLRP3 yeast inh 11.8 and PolyA inh 17.2.
`COc1cc2c(cc1OC)C(=O)N1[C@H]3c4ccccc4OC[C@@H]3[C@H](c3ccccc3)[C@]1(C)C(=O)N2` gave SUMO Mot1 rescue 182.9 and NLRP3 yeast inh 13.9.
`COc1cccc(C2C(C(C)=O)=C(O)C(=O)N2CCc2c[nH]c3ccccc23)c1` (stereo unspecified) gave IMP-1 inh -0.7, NALP1 yeast inh 9.3, VIM-2 inh -1.2, SUMO Mot1 rescue 603.7*, NLRP3 yeast inh 14.8, PolyA inh -23.4 and Yeast Mot1 SUMO 0.1.
COCCN(C(=O)Nc1ccccc1OC)c1nc2ccccc2s1 was read as IMP-1 inh -2.2, NALP1 yeast inh 8.0, VIM-2 inh -1.0, SUMO Mot1 rescue -6.3, NLRP3 yeast inh 23.3 and PolyA inh 18.8.
Cc1ccc(C(=O)NCC(=O)Nc2ccc3c(c2)OCCO3)cc1 was read as SUMO Mot1 rescue 579.6*, NLRP3 yeast inh 17.9, PolyA inh 9.7 and Yeast Mot1 SUMO -0.1[21 µM].
Screening CCCCCCCCCCOC(=O)Cn1c(COc2ccccc2)[n+](C)c2ccccc21 returned IMP-1 inh -3.5, NALP1 yeast inh 22.5, VIM-2 inh -3.0, SUMO Mot1 rescue 150.3, NLRP3 yeast inh 16.4 and PolyA inh -0.3.
For O=C(N/N=C/c1ccc(Cl)s1)c1ccccc1[N+](=O)[O-] the results were IMP-1 inh -5.2, NALP1 yeast inh -15.1, VIM-2 inh -4.2, SUMO Mot1 rescue 805.0*, NLRP3 yeast inh 10.5, PolyA inh 3.0 and Yeast Mot1 SUMO 0.7.
For COc1ccc2c(c1)OC[C@H]1[C@H]2N2C(=O)c3cc(OC)c(OC)cc3NC(=O)[C@@]2(C)[C@H]1c1ccccc1 the results were SUMO Mot1 rescue 485.2*, NLRP3 yeast inh 9.0 and Yeast Mot1 SUMO -0.6.
Screening O=C(O)CCc1ccc(-c2cccs2)n1NC(=O)c1cccs1 returned IMP-1 inh -1.5, NALP1 yeast inh 21.3, VIM-2 inh -2.0, SUMO Mot1 rescue active, NLRP3 yeast inh 13.0, PolyA inh 4.6 and Yeast Mot1 SUMO 0.4.
`COc1cc2c(cc1OC)C(c1ccccc1[N+](=O)[O-])N(C(C)=O)CC2` (stereo unspecified) gave IMP-1 inh -1.3, NALP1 yeast inh 12.4, VIM-2 inh 0.3, SUMO Mot1 rescue 383.6*, NLRP3 yeast inh 11.2, PolyA inh 13.2 and Yeast Mot1 SUMO 0.2.
Screening COc1cc(NC(=O)c2sc(C)nc2C)c(OC)cc1NC(=O)c1ccccc1 returned IMP-1 inh -3.2, NALP1 yeast inh 34.5, VIM-2 inh 6.0, SUMO Mot1 rescue 19.9, NLRP3 yeast inh 19.4 and PolyA inh -4.9.
`CO/N=C/c1ccc(Oc2ccc(C)cc2)nc1` gave IMP-1 inh -1.1, NALP1 yeast inh 0.9, VIM-2 inh -1.2, SUMO Mot1 rescue 494.6*, NLRP3 yeast inh 23.1, PolyA inh 5.7 and Yeast Mot1 SUMO 0.5.
`O=C(OCC#CCSc1nnc(-c2ccccc2)o1)c1cc2ccccc2o1` gave IMP-1 inh -2.1, NALP1 yeast inh 6.3, VIM-2 inh 0.5, SUMO Mot1 rescue 581.7*, NLRP3 yeast inh 14.2, PolyA inh -34.0 and Yeast Mot1 SUMO 0.2.
Screening C[C@H](NC(=O)[C@H](Cc1ccccc1)NC(=O)c1cc2cc(Cl)ccc2n1C)C(=O)O returned IMP-1 inh -1.2, NALP1 yeast inh 5.1, VIM-2 inh -4.1, SUMO Mot1 rescue -11.3, NLRP3 yeast inh 4.0 and PolyA inh 7.1.
COc1ccc2c(CC(=O)Nc3ccc(OC)c(NS(=O)(=O)c4ccc(F)cc4)c3)coc2c1 was read as IMP-1 inh -2.9, NALP1 yeast inh 18.7, VIM-2 inh -2.0, SUMO Mot1 rescue 559.6*, NLRP3 yeast inh 10.4, PolyA inh 2.2 and Yeast Mot1 SUMO -0.5.
